Experimental findings from ChEMBL document CHEMBL1146725, “Discovery and SAR of potent, orally available and brain-penetrable 5,6-dihydro-4H-3-thia-1-aza-benzo[e]azulen- and 4,5-dihydro-6-oxa-3-thia-1-aza-benzo[e]azulen derivatives as neuropeptide Y Y5 receptor antagonists” (Bioorg Med Chem Lett, 2004) are described below.

“And” between values parts separate entries of the source, which are not always exact repeats. Equal entries are not always repeated.

Series [1] is described as follows: (§1) Concentration (30 mg/kg, p.o.) in rat hypothalamus after 6 hours. It counts as ADME, organism-based. As to conditions: hypothalamus, po. In a few lines: (§2)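 Male rats (RA238), fasted overnight, given 30 mg/kg by oral gavage (5 mL/kg) in 20% Cremophore EL/water (w/w). Plasma and hypothalamus were sampled at 2 and 6 h post-dose and levels measured by LC-MS. Values are the mean of 3-6 animals per time point, as µg/mL plasma and µg/g hypothalamus.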

In series [2] the target is T1, Neuropeptide Y receptor type 5 (Homo sapiens, UniProt Q15761).
T1 sequence (Q15761 whole entry): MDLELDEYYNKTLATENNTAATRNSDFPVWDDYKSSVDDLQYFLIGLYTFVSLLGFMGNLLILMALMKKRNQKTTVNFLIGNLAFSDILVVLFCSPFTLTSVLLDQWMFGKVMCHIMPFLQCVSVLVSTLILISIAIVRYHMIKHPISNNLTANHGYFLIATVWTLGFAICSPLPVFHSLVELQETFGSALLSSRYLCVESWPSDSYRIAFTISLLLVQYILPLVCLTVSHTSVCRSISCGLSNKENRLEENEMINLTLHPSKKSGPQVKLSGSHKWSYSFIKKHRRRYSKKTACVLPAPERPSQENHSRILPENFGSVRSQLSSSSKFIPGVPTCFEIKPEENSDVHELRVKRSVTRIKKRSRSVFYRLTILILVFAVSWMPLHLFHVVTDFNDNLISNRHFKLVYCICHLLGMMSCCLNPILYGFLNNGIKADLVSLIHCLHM
The experiment in a line: In vitro binding affinity against human neuropeptide Y5 receptor.

In series [3] the target is T1, Neuropeptide Y receptor type 5. Description: In vitro binding affinity against human neuropeptide Y5 receptor measured as Ca+ response. The method, boiled down: (§3)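 Reported as IC50 (nM), each value the mean of three separate experiments.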
Series [4] deals with T2, Neuropeptide Y receptor type 5 (Rattus norvegicus, UniProt Q63634).
T2 sequence (Q63634 whole entry): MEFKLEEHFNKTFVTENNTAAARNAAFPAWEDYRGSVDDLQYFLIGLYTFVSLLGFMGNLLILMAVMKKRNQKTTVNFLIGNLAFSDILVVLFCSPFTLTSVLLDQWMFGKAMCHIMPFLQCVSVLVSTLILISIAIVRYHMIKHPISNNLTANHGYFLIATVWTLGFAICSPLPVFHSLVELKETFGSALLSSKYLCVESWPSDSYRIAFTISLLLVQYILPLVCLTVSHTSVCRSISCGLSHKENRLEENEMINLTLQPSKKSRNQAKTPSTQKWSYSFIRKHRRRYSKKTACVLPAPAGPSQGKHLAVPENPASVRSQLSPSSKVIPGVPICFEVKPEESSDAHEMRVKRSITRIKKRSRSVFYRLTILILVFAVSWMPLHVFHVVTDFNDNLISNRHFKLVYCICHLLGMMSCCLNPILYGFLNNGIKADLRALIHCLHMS
Description: In vitro binding affinity against rat neuropeptide Y5 receptor. The method, boiled down:
as §3

Series [5] is described as follows: (§4) Concentration (30 mg/kg, p.o.) in rat plasma after 2 hours. It counts as ADME, organism-based. As to conditions: plasma, po. In a few lines: as §2
Series [6] can be described thus: (§5) Concentration (30 mg/kg, p.o.) in rat hypothalamus after 2 hours. It is filed as ADME, organism-based. As to conditions: hypothalamus, po. The method, boiled down:
as §2

Series [7] in a line: (§6) Concentration (30 mg/kg, p.o.) in rat plasma after 6 hours. It is filed as ADME, organism-based. As to conditions: plasma, po. In a few lines: as §2
For series [8], the system named is Rattus norvegicus. Described as §1. It counts as ADME, organism-based. As to conditions: in vivo, po, 6 h. In a few lines: as §2
The test system of series [9] is Rattus norvegicus. Described as §4. It is filed as ADME, organism-based. As to conditions: in vivo, po, 2 h. In a few lines:
as §2

The test system of series [10] is Rattus norvegicus. The series is described as §5. It is filed as ADME, organism-based. The note with it: in vivo, po, 2 h. The method, boiled down:
as §2

Series [11] deals with Rattus norvegicus. Described as §6. It is filed as ADME, organism-based. As to conditions: in vivo, po, 6 h. The method, boiled down: as §2

For orientation: IC50 means the concentration needed to halve the response being measured. The low end stands for inhibition by little substance, the high end for a need for much substance. `Cc1ccc2c(c1)-c1nc(NCC3CCN(C(=O)[C@H]4CCCO4)CC3)sc1CCO2`: the concentration at 6 h in series [1] turned out to be 400 ng/g; in series [7], 260 ng/mL. Besides, the IC50 turned out to be 5 nM in [2], 40 nM in series [3] and 2.9 nM in series [4]. Also, the values for the concentration at 2 h in series [5] and in [6] were 870 ng/mL and 1460 ng/g, respectively.
Take `CCCCC(=O)N1CCC(CNc2nc3c(s2)CCOc2ccc(F)cc2-3)CC1`: the figures for the concentration at 6 h in series [1] and in [7] were 260 ng/g and 70 ng/mL, respectively. Also, the IC50 in series [2] was 7 nM; in series [3], 100 nM; in series [4] it was 6 nM. Besides, the concentration at 2 h worked out at 740 ng/mL in series [5] and 2230 ng/g in series [6].
With `O=C([C@@H]1CCCO1)N1CCC(CNc2nc3c(s2)CCCc2ccc(F)cc2-3)CC1`, the Concentration with Rattus norvegicus [8] is 1.33 µg/g and 0.64 µg/g; in the series with Rattus norvegicus [9], 1600 ng/mL; in the series with Rattus norvegicus [10], 6.69 µg/g; with Rattus norvegicus [11] it was 320 ng/mL and 140 ng/mL. The IC50 in series [2] was determined as 2 nM. Also, the concentration at 2 h was 1600 ng/mL in [5] and 6690 ng/g in [6].
